Measurements published in ChEMBL document CHEMBL1158116, “Prenylated flavonoids from the root bark of Berchemia discolor, a Tanzanian medicinal plant” (2006).
In brackets after ≈: the same amount, converted by molar mass. Activity calls are given as the source filed them. The calls are words filed in the database; no cut-off is given here.

Tests used:
Lu1 [1] = assay: Cytotoxicity against human Lu1 cells; format: functional; conditions: read-out: ED50 (the source's name)
Summary of the method: (§1)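 Panel of three human cancer lines (Lu1, LNCaP, MCF-7). Cytotoxicity expressed as ED50 in µg/mL.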

LNCaP [2] = assay: Inhibition of human LNCAP cells propagated in hollow fibers via intraperitoneal site of immunodeficient NCr nu/nu mouse at 10 to 40 mg/kg, ip once daily after 7 days of implantation relative to control; format: functional; conditions: dose mg/kg 10-40
Summary of the method: (§2)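 In vivo hollow fiber model in immunodeficient mice. Fibers loaded with Lu1, LNCaP or MCF-7 cells were implanted subcutaneously or intraperitoneally. Vehicle or drug was given ip once daily at 10, 20 or 40 mg/kg on days 3-6 after implantation. Mice were sacrificed on day 7, and fibers were retrieved and analysed for growth inhibition versus vehicle.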

MCF7 [3] = assay: Cytotoxicity against human MCF7 cells; format: functional; conditions: read-out: ED50 (the source's name); summary of the method: as §1
Lu1 [4] = assay: Inhibition of human Lu1 cells propagated in hollow fibers via subcutaneous site of immunodeficient NCr nu/nu mouse at 10 to 40 mg/kg, ip once daily after 7 days of implantation; format: functional, organism-based; summary of the method: as §2
LNCaP [5] = assay: Cytotoxicity against human LNCAP cells; format: functional; conditions: read-out: ED50 (the source's name); summary of the method: as §1
MCF7 [6] = assay: Inhibition of human MCF7 cells propagated in hollow fibers via subcutaneous site of immunodeficient NCr nu/nu mouse at 10 to 40 mg/kg, ip once daily after 7 days of implantation; format: functional, organism-based; summary of the method: as §2

Row | Structure (SMILES) | EC50 (Lu1 [1]) [µg/mL] | inhibition (INH) (LNCaP [2]) [%] | EC50 (MCF7 [3]) [µg/mL] | Activity (Lu1 [4]) | EC50 (LNCaP [5]) [µg/mL] | Activity (MCF7 [6])
1 | COc1ccc([C@H]2COc3c(ccc4c3C=CC(C)(CCC=C(C)C)O4)C2)c(O)c1O (stereo not given in full) [NITIDULIN] | 4.2 (≈ 9.94 µM) | 49 | 3.5 (≈ 8.28 µM) | inactive | 4.1 (≈ 9.7 µM) | inactive
2 | COc1ccc([C@H]2COc3cc4c(c(O)c3C2=O)C=CC(C)(CCC=C(C)C)O4)c(O)c1O (stereo partly drawn) [(3S)-ISODISCOLORANONE B] | > 5 |  | > 5 |  | > 5 | 
3 | CC1(C)C=Cc2c(ccc3c2OCC(c2cc4c(cc2O)OCO4)C3)O1 (stereo not given) [LEIOCIN] | > 5 |  | > 5 |  | > 5 | 
4 | CC1(C)C=Cc2c(cc(O)c3c2OCC(c2cc4c(cc2O)OCO4)C3=O)O1 (racemic) [DISCOLORANONE A] | > 5 |  | > 5 |  | > 5 | 
5 | COc1ccc([C@]2(O)COc3c(ccc4c3C=CC(C)(C)O4)C2)c(O)c1 | > 5 |  | > 5 |  | > 5 | 
6 | CC1(C)C=Cc2c(ccc3c2OCC2c4cc5c(cc4OC32)OCO5)O1 (stereo not given) [LEIOCARPIN] | > 5 |  | > 5 |  | > 5 | 
7 | COc1ccc([C@H]2COc3c4c(cc(O)c3C2=O)OC(C)(CCC=C(C)C)C=C4)c(O)c1O (stereo not given in full) [DISCOLORANONE] | 9.6 (≈ 21.2 µM) |  | 3.6 (≈ 7.96 µM) |  | 6.4 (≈ 14.1 µM) | 
8 | COc1ccc(C2COc3c(ccc4c3C=CC(C)(CCC=C(C)C)O4)C2)c(O)c1 (stereo not given) [HEMINITIDULAN] | > 5 |  | > 5 |  | > 5 | 
9 | CC1(C)C=Cc2c(c(O)cc3c2OCC(c2cc4c(cc2O)OCO4)C3)O1 (stereo not given) [LEIOCINOL] | > 5 |  | > 5 |  | > 5 | 
10 | C=C(CO)[C@H]1Cc2c(ccc3c2O[C@@H]2COc4cc(OC)c(OC)cc4[C@]2(O)C3=O)O1 [DABINOL] | 3.1 (≈ 7.27 µM) |  | 13.1 (≈ 30.7 µM) |  | 5.4 (≈ 12.7 µM) | 
11 | CC1(C)C=Cc2c(cc3c(c2O)C(=O)[C@@H](c2cc4c(cc2O)OCO4)CO3)O1 [(3S)-ISODISCOLORANONE A] | > 5 |  | > 5 |  | > 5 | 
12 | C=C(CO)[C@H]1Cc2c(ccc3c2O[C@@H]2COc4cc(OC)c(OC)cc4[C@@H]2C3=O)O1 [AMORPHIGENIN] | 4.8 (≈ 11.7 µM) |  | > 20 |  | 7.9 (≈ 19.2 µM) | 
13 | CC(C)=CCCC1(C)C=Cc2c(ccc3c2OCC(c2cc4c(cc2O)OCO4)C3)O1 (stereo not given) [NITIDULAN] | > 5 |  | > 5 |  | > 5 | 
14 | CC1(C)C=Cc2c(c(O)cc3c2OC[C@@H]2c4cc5c(cc4O[C@H]32)OCO5)O1 | > 5 |  | > 5 |  | > 5 | 
